Experimental data collected from several papers.
Lines come from different studies, so protocols differ.
Target: Aurora kinase C (AURKC, Homo sapiens, UniProt Q9UQB9)

CNc1cccc2cc(C(=O)Nc3ccc(C(=O)O)cc3)c(=O)[nH]c12
inhibition (enzyme activity; inhibitor; 10 µM): -7.3%

O=c1c2ccccc2[nH]c(=S)n1CCN1CCC(=C(c2ccc(F)cc2)c2ccc(F)cc2)CC1
remaining activity (enzyme activity; inhibitor; 0.5 µM): 99.4%

Cc1cc(NC(=O)c2cccc3cc(-c4cccc5[nH]nc(N)c45)ccc23)ccc1F
activity vs control (enzyme activity; inhibitor; 0.1 µM): 83%

CCC(=O)N[C@H]1CC[C@@H](C(=O)N(C)c2ccc(-c3nc4ccccc4o3)cc2)C1
remaining binding (cell-free assay; competition with immobilised ligand; 1 µM): 100%

COc1cc2ncnc(Nc3ccc(Oc4ccccc4)c(C)c3C)c2cc1OC
inhibition (enzyme activity; inhibitor; 1 µM): 5%

N#CCCc1ccc2c(c1)-c1[nH]c3ccc([N+](=O)[O-])cc3c1CC(=O)N2
remaining signal (cell-free assay; 0.5 µM): 83.6%

Cc1ccc(NC(=O)c2ccc(C)c(C(F)(F)F)c2)cc1C#Cc1nn(C2CCC(O)CC2)c2ncnc(N)c12 (centres unmarked)
remaining signal (cell-free assay; 10 µM): 101%

Nc1ncnc2occ(-c3ccc(NC(=O)Nc4cc(C(F)(F)F)ccc4F)cc3)c12
remaining signal (cell-free assay; 20 µM): 2.7%

C=CC(=O)Nc1cc(Nc2nccc(Nc3cc(Cl)c(F)cc3C(C)(C)O)n2)c(OC)cc1N1CC[C@@H](N(C)C)C1
inhibition (enzyme activity; inhibitor; 1 µM): 6%

CS(=O)(=O)CCNCc1ccc(-c2ccc3ncnc(Nc4ccc(OCc5cccc(F)c5)c(Cl)c4)c3c2)o1
remaining signal (cell-free assay; 0.5 µM): 90.9%

CCCCN(CCCC)C(=O)CN1C[C@H](c2cc(OC)c3c(c2)OCO3)[C@@H](C(=O)O)[C@@H]1CC(C)(C)CCC
remaining binding (cell-free assay; competition with immobilised ligand; 1 µM): 100%

COc1cc2nccc(Oc3ccc(NC(=O)c4c5n(n(-c6ccc(F)cc6)c4=O)CCCC5)cc3)c2cc1OC
inhibition (enzyme activity; inhibitor; 0.1 µM): 24%

CC1=C(C#N)[C@@H](c2ccc3[nH]nc(C)c3c2)C(C#N)=C(c2ccc(Cl)cc2)N1
remaining binding (cell-free assay; competition with immobilised ligand; 1 µM): 100%

O=C(Nc1cnn(-c2csc(C(=O)NC3COC3)c2)c1)Nc1c(F)cccc1Cl
remaining activity (enzyme activity; inhibitor; 5 µM): 58.5%

CC(C)CC(=O)N1CCc2nc(-c3ccc(Br)cc3)nc(N(C)Cc3ccccc3)c2C1
remaining binding (cell-free assay; competition with immobilised ligand; 0.1 µM): 100%

Cc1ccc(C(=O)Nc2ccc(CN3CCN(C)CC3)c(C(F)(F)F)c2)cc1C#Cc1cnc2cccnn12
remaining activity (enzyme activity; 23.5 nM): 94%

CS(=O)(=O)NCC[C@H](NC(=O)c1cncc2c1cnn2-c1ccc(F)cc1)c1ccnc(S(C)(=O)=O)c1
remaining binding (cell-free assay; competition with immobilised ligand; 1 µM): 92%

CCN(CC)CCNC(=O)c1c(C)[nH]c(/C=C2\C(=O)Nc3ccc(Cl)cc32)c1C
remaining activity (enzyme activity; inhibitor; 0.5 µM): 74.7%

CCC(=N\O)/C(C)=C/c1ccc(F)cc1
remaining binding (cell-free assay; competition with immobilised ligand; 1 µM): 80%

CC(C)(C)c1nc(-c2cccc(NS(=O)(=O)c3c(F)cccc3F)c2F)c(-c2ccnc(N)n2)s1
remaining activity (enzyme activity; inhibitor; radiometric; 1 µM): 92%
